Experiments:
Type in all cases: functional, cell-based
MCF7 = test: Cytotoxicity against human MCF7 cells assessed as reduction in cell viability after 48 hrs by MTS assay; settings: MCF7, 48 h
Method in brief: (§1)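 Cells (5 × 10^3 per well) were plated 12 h before treatment, then exposed continuously to compound for 48 h. MTS was added, with 1–4 h incubation at 37 °C and OD read at 490 nm. IC50 is the concentration cutting OD by 50% versus untreated cells, taken from dose–response curves. Values are the mean of three independent determinations.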

A549 = test: Cytotoxicity against human A549 cells assessed as reduction in cell viability after 48 hrs by MTS assay; settings: A549, 48 h; method in brief: as §1
SW480 = test: Cytotoxicity against human SW480 cells assessed as reduction in cell viability after 48 hrs by MTS assay; settings: SW480, 48 h; method in brief: as §1
[1] = Cytotoxicity against human SMMC-7221 cells assessed as reduction in cell viability after 48 hrs by MTS assay; settings: SMMC-7221, 48 h; method in brief: as §1

COc1ccc(C(=O)C[n+]2c(C)n(CCC(=O)N3C[C@@H]4Cc5ccccc5[C@@H]4c4cccc(OC)c43)c3ccccc32)cc1
IC50 (MCF7): 3.12 µM
IC50 (A549): 10.6 µM
IC50 (SW480): 2.65 µM
IC50 [1]: 4.62 µM

COc1cccc2c1N(CCCn1c[n+](Cc3ccc4ccccc4c3)c3cc(C)c(C)cc31)C[C@@H]1Cc3ccc(Br)cc3[C@H]21
IC50 (MCF7): 0.84 µM
IC50 (A549): 5.62 µM
IC50 (SW480): 3.92 µM
IC50 [1]: 2.16 µM

COc1cccc2c1N(C(=O)CCn1c(C)[n+](Cc3ccc4ccccc4c3)c3ccccc31)C[C@@H]1Cc3ccccc3[C@H]21
IC50 (MCF7): 0.96 µM
IC50 (A549): 3.68 µM
IC50 (SW480): 0.77 µM
IC50 [1]: 1.45 µM

COc1ccc(C(=O)C[n+]2c(C)n(CCCN3C[C@@H]4Cc5cc(OC)c(OC)cc5[C@@H]4c4cccc(OC)c43)c3ccccc32)cc1
IC50 (MCF7): 3.36 µM
IC50 (A549): 14.4 µM
IC50 (SW480): 2.34 µM
IC50 [1]: 5.36 µM

COc1cccc2c1N(CCCn1c[n+](Cc3ccc(C)cc3)c3cc(C)c(C)cc31)C[C@@H]1Cc3ccccc3[C@H]21
IC50 (MCF7): 0.67 µM
IC50 (A549): 1.51 µM
IC50 (SW480): 0.56 µM
IC50 [1]: 0.66 µM

COc1ccc(C(=O)C[n+]2cn(CCCN3C[C@@H]4Cc5cc(OC)c(OC)cc5[C@@H]4c4cccc(OC)c43)c3cc(C)c(C)cc32)cc1
IC50 (MCF7): 2.14 µM
IC50 (A549): 8.27 µM
IC50 (SW480): 1.8 µM
IC50 [1]: 4.5 µM

COc1cc2c(cc1OC)[C@@H]1c3cccc(OC)c3N(CCCn3c[n+](CC(=O)c4ccc5ccccc5c4)c4cc(C)c(C)cc43)C[C@@H]1C2
IC50 (MCF7): 1.12 µM
IC50 (A549): 4.91 µM
IC50 (SW480): 1.38 µM
IC50 [1]: 1.71 µM

COc1cccc2c1N(CCCn1c(C)nc3ccccc31)C[C@@H]1Cc3ccc(Br)cc3[C@H]21
IC50 (MCF7): > 20 µM
IC50 (A549): > 20 µM
IC50 (SW480): > 20 µM
IC50 [1]: > 20 µM

COc1cc2c(cc1OC)[C@@H]1c3cccc(OC)c3N(C(=O)CCn3cnc4cc(C)c(C)cc43)C[C@@H]1C2
IC50 (MCF7): > 20 µM
IC50 (A549): > 20 µM
IC50 (SW480): > 20 µM
IC50 [1]: > 20 µM

COc1cc2c(cc1OC)[C@@H]1c3cccc(OC)c3N(C(=O)CCn3c(C)nc4ccccc43)C[C@@H]1C2
IC50 (MCF7): > 20 µM
IC50 (A549): > 20 µM
IC50 (SW480): > 20 µM
IC50 [1]: > 20 µM

COc1cccc2c1N(CCCn1c(C)nc3ccccc31)C[C@@H]1Cc3ccccc3[C@H]21
IC50 (MCF7): > 20 µM
IC50 (A549): > 20 µM
IC50 (SW480): > 20 µM
IC50 [1]: > 20 µM

COc1cccc2c1N(C(=O)CCn1c[n+](CC(=O)c3ccc4ccccc4c3)c3cc(C)c(C)cc31)C[C@@H]1Cc3ccccc3[C@H]21
IC50 (MCF7): 1.01 µM
IC50 (A549): 1.99 µM
IC50 (SW480): 1.35 µM
IC50 [1]: 1.12 µM

COc1cccc2c1N(C(=O)CCn1c(C)[n+](CC(=O)c3ccc4ccccc4c3)c3ccccc31)C[C@@H]1Cc3ccccc3[C@H]21
IC50 (MCF7): 1.46 µM
IC50 (A549): 4.71 µM
IC50 (SW480): 1.44 µM
IC50 [1]: 1.51 µM

COc1cccc2c1N(C(=O)CCn1c(C)[n+](Cc3ccc(C)cc3)c3ccccc31)C[C@@H]1Cc3ccccc3[C@H]21
IC50 (MCF7): 1.57 µM
IC50 (A549): 6.27 µM
IC50 (SW480): 1.57 µM
IC50 [1]: 2.04 µM

COc1cc2c(cc1OC)[C@@H]1c3cccc(OC)c3N(CCCn3cnc4cc(C)c(C)cc43)C[C@@H]1C2
IC50 (MCF7): > 20 µM
IC50 (A549): > 20 µM
IC50 (SW480): > 20 µM
IC50 [1]: > 20 µM

COc1cc2c(cc1OC)[C@@H]1c3cccc(OC)c3N(CCCn3c(C)[n+](Cc4ccc5ccccc5c4)c4ccccc43)C[C@@H]1C2
IC50 (MCF7): 1.07 µM
IC50 (A549): 1.53 µM
IC50 (SW480): 1.5 µM
IC50 [1]: 1.13 µM

COc1cccc2c1N(C(=O)CCn1c[n+](Cc3ccc4ccccc4c3)c3cc(C)c(C)cc31)C[C@@H]1Cc3ccc(Br)cc3[C@H]21
IC50 (MCF7): 1.05 µM
IC50 (A549): 1.45 µM
IC50 (SW480): 1.05 µM
IC50 [1]: 1.09 µM

COc1cccc2c1N(C(=O)CCn1cnc3cc(C)c(C)cc31)C[C@@H]1Cc3ccc(Br)cc3[C@H]21
IC50 (MCF7): > 20 µM
IC50 (A549): > 20 µM
IC50 (SW480): > 20 µM
IC50 [1]: > 20 µM

COc1cccc2c1N(CCCn1c[n+](Cc3ccc4ccccc4c3)c3cc(C)c(C)cc31)C[C@@H]1Cc3ccccc3[C@H]21
IC50 (MCF7): 0.91 µM
IC50 (A549): 1.51 µM
IC50 (SW480): 0.93 µM
IC50 [1]: 0.85 µM

COc1cccc2c1N(C(=O)CCn1c(C)[n+](CC(=O)c3ccc4ccccc4c3)c3ccccc31)C[C@@H]1Cc3ccc(Br)cc3[C@H]21
IC50 (MCF7): 1.43 µM
IC50 (A549): 2.63 µM
IC50 (SW480): 1.75 µM
IC50 [1]: 1.58 µM

COc1cccc2c1N(CCCn1c(C)[n+](Cc3ccc4ccccc4c3)c3ccccc31)C[C@@H]1Cc3ccccc3[C@H]21
IC50 (MCF7): 1.02 µM
IC50 (A549): 5.74 µM
IC50 (SW480): 2.16 µM
IC50 [1]: 2.06 µM

COc1cccc2c1N(CCCn1c(C)[n+](CC(=O)c3ccc4ccccc4c3)c3ccccc31)C[C@@H]1Cc3ccccc3[C@H]21
IC50 (MCF7): 1.36 µM
IC50 (A549): 5.32 µM
IC50 (SW480): 1.8 µM
IC50 [1]: 2.01 µM

COc1cc2c(cc1OC)[C@@H]1c3cccc(OC)c3N(CCCn3c(C)[n+](CC(=O)c4ccc5ccccc5c4)c4ccccc43)C[C@@H]1C2
IC50 (MCF7): 2.16 µM
IC50 (A549): 8.26 µM
IC50 (SW480): 2.06 µM
IC50 [1]: 5.46 µM

COc1cccc2c1N(CCCn1cnc3cc(C)c(C)cc31)C[C@@H]1Cc3ccc(Br)cc3[C@H]21
IC50 (MCF7): > 20 µM
IC50 (A549): > 20 µM
IC50 (SW480): > 20 µM
IC50 [1]: > 20 µM

COc1cccc2c1N(CCCn1c(C)[n+](Cc3ccc4ccccc4c3)c3ccccc31)C[C@@H]1Cc3ccc(Br)cc3[C@H]21
IC50 (MCF7): 0.92 µM
IC50 (A549): 1.89 µM
IC50 (SW480): 1.28 µM
IC50 [1]: 1.08 µM

COc1cc2c(cc1OC)[C@@H]1c3cccc(OC)c3N(C(=O)CCn3c(C)[n+](CC(=O)c4ccc5ccccc5c4)c4ccccc43)C[C@@H]1C2
IC50 (MCF7): 4.67 µM
IC50 (A549): 9.29 µM
IC50 (SW480): 3.79 µM
IC50 [1]: 6.53 µM

COc1cc2c(cc1OC)[C@@H]1c3cccc(OC)c3N(CCCn3c(C)nc4ccccc43)C[C@@H]1C2
IC50 (MCF7): > 20 µM
IC50 (A549): > 20 µM
IC50 (SW480): > 20 µM
IC50 [1]: > 20 µM

COc1cccc2c1N(CCCn1c(C)[n+](Cc3ccc(C)cc3)c3ccccc31)C[C@@H]1Cc3ccc(Br)cc3[C@H]21
IC50 (MCF7): 1.08 µM
IC50 (A549): 1.42 µM
IC50 (SW480): 1.62 µM
IC50 [1]: 0.98 µM

COc1cccc2c1N(C(=O)CCn1c(C)nc3ccccc31)C[C@@H]1Cc3ccc(Br)cc3[C@H]21
IC50 (MCF7): > 20 µM
IC50 (A549): > 20 µM
IC50 (SW480): > 20 µM
IC50 [1]: > 20 µM

COc1ccc(C(=O)C[n+]2c(C)n(CCC(=O)N3C[C@@H]4Cc5cc(OC)c(OC)cc5[C@@H]4c4cccc(OC)c43)c3ccccc32)cc1
IC50 (MCF7): > 20 µM
IC50 (A549): > 20 µM
IC50 (SW480): 15.4 µM
IC50 [1]: > 20 µM

COc1cccc2c1N(CCCn1c[n+](CC(=O)c3ccc4ccccc4c3)c3cc(C)c(C)cc31)C[C@@H]1Cc3ccc(Br)cc3[C@H]21
IC50 (MCF7): 1.58 µM
IC50 (A549): 3.48 µM
IC50 (SW480): 4.26 µM
IC50 [1]: 1.35 µM

COc1cccc2c1N(CCCn1c(C)[n+](Cc3ccc(C)cc3)c3ccccc31)C[C@@H]1Cc3ccccc3[C@H]21
IC50 (MCF7): 1.47 µM
IC50 (A549): 4.25 µM
IC50 (SW480): 1.66 µM
IC50 [1]: 1.8 µM

COc1cccc2c1N(C(=O)CCn1c[n+](Cc3ccc4ccccc4c3)c3cc(C)c(C)cc31)C[C@@H]1Cc3ccccc3[C@H]21
IC50 (MCF7): 0.93 µM
IC50 (A549): 2.58 µM
IC50 (SW480): 0.97 µM
IC50 [1]: 1.03 µM

COc1cccc2c1N(CCCn1c[n+](CC(=O)c3ccc4ccccc4c3)c3cc(C)c(C)cc31)C[C@@H]1Cc3ccccc3[C@H]21
IC50 (MCF7): 0.91 µM
IC50 (A549): 1.47 µM
IC50 (SW480): 1.46 µM
IC50 [1]: 1.09 µM

COc1cc2c(cc1OC)[C@@H]1c3cccc(OC)c3N(CCCn3c[n+](Cc4ccc(C)cc4)c4cc(C)c(C)cc43)C[C@@H]1C2
IC50 (MCF7): 2 µM
IC50 (A549): 4.83 µM
IC50 (SW480): 2 µM
IC50 [1]: 1.71 µM

COc1cccc2c1N(C(=O)CCn1c[n+](CC(=O)c3ccc4ccccc4c3)c3cc(C)c(C)cc31)C[C@@H]1Cc3ccc(Br)cc3[C@H]21
IC50 (MCF7): 1.22 µM
IC50 (A549): 1.11 µM
IC50 (SW480): 1.83 µM
IC50 [1]: 1 µM

COc1cccc2c1N(C(=O)CCn1c(C)nc3ccccc31)C[C@@H]1Cc3ccccc3[C@H]21
IC50 (MCF7): > 20 µM
IC50 (A549): > 20 µM
IC50 (SW480): > 20 µM
IC50 [1]: > 20 µM

COc1cc2c(cc1OC)[C@@H]1c3cccc(OC)c3N(CCCn3c(C)[n+](Cc4ccc(C)cc4)c4ccccc43)C[C@@H]1C2
IC50 (MCF7): 5.54 µM
IC50 (A549): 14.4 µM
IC50 (SW480): 3.51 µM
IC50 [1]: 6.49 µM

COc1cccc2c1N(CCCn1cnc3cc(C)c(C)cc31)C[C@@H]1Cc3ccccc3[C@H]21
IC50 (MCF7): > 20 µM
IC50 (A549): > 20 µM
IC50 (SW480): > 20 µM
IC50 [1]: > 20 µM

COc1ccc(C(=O)C[n+]2cn(CCCN3C[C@@H]4Cc5ccccc5[C@@H]4c4cccc(OC)c43)c3cc(C)c(C)cc32)cc1
IC50 (MCF7): 1.26 µM
IC50 (A549): 1.4 µM
IC50 (SW480): 1.73 µM
IC50 [1]: 1.42 µM

COc1cccc2c1N(CCCn1c(C)[n+](CC(=O)c3ccc4ccccc4c3)c3ccccc31)C[C@@H]1Cc3ccc(Br)cc3[C@H]21
IC50 (MCF7): 0.95 µM
IC50 (A549): 1.61 µM
IC50 (SW480): 1.26 µM
IC50 [1]: 1.12 µM

COc1ccc(C(=O)C[n+]2cn(CCC(=O)N3C[C@@H]4Cc5ccccc5[C@@H]4c4cccc(OC)c43)c3cc(C)c(C)cc32)cc1
IC50 (MCF7): 2.54 µM
IC50 (A549): 7.53 µM
IC50 (SW480): 0.8 µM
IC50 [1]: 3.16 µM

From ChEMBL document CHEMBL4373640, “Synthesis and antitumor activity of aza-brazilan derivatives containing imidazolium salt pharmacophores” (Medchemcomm, 2019)
